According to ChEMBL document CHEMBL1122494, “New selenium-75 labeled radiopharmaceuticals: selenonium analogues of dopamine” (J Med Chem, 1983):

How the values were obtained:
Type in all cases: ADME, organism-based
Rattus norvegicus [1] = test: Tissue radioactivity ratio in Heart to Blood 240 min after Intravenous Injection in rats; conditions: other tissue, 4 h
In short: (§1)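 Same rat biodistribution: female Sprague-Dawley rats (100-300 g), 5-6 μCi [75Se]selenonium salt in 0.2 mL saline iv by tail vein, five per time point, killed by cardioectomy under chloroform. Ratios are tissue-to-tissue quotients of gamma-counted % injected dose per gram in each organ (adrenal, heart, kidney, liver, blood).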

Rattus norvegicus [2] = test: Distribution of Se-75 activity in Lung of female Sprague-Dawley Rat 60 min after iv administration of compound; conditions: in vivo, 1 h
In short: (§2)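 Female Sprague-Dawley rats (100-300 g), five per group, got [75Se]selenonium salt in 0.2 mL saline (5-6 μCi) by lateral tail vein. They were killed by cardioectomy under chloroform anesthesia at the stated time. A sample of the large organ was weighed and gamma counted, and counts were converted to % injected dose/g. Values are mean and SEM of five.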

Rattus norvegicus [3] = test: Tissue radioactivity ratio in adrenal to blood 5 min after Intravenous Injection in rats; conditions: other tissue; in short: as §1
Rattus norvegicus [4] = test: Distribution of Se-75 activity in Lung of female Sprague-Dawley Rat 15 min after iv administration of compound; conditions: in vivo, 0.25 h; in short: as §2
Rattus norvegicus [5] = test: Distribution of Se-75 activity in Liver of female Sprague-Dawley Rat 5 min after iv administration of compound; conditions: in vivo; in short: as §2
Rattus norvegicus [6] = test: Distribution of Se-75 activity in Kidney of female Sprague-Dawley Rat 15 min after iv administration of compound; conditions: in vivo, 0.25 h
In short: (§3)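 Female Sprague-Dawley rats (100-300 g), five per group, got [75Se]selenonium salt by lateral tail vein: 0.2 mL saline with 5-6 μCi. Groups were killed by cardioectomy under chloroform anesthesia at the set times. The organ was taken intact, rinsed with saline, blotted, weighed and gamma counted. Values are % injected dose/g, mean and SEM of five.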

Rattus norvegicus [7] = test: Tissue radioactivity ratio in adrenal to Kidney 240 min after Intravenous Injection in rats; conditions: in vivo, 4 h; in short: as §1
Rattus norvegicus [8] = test: Distribution of Se-75 activity in Adrenal of female Sprague-Dawley Rat 30 min after iv administration of compound; conditions: in vivo, 0.5 h; in short: as §3
Rattus norvegicus [9] = test: Distribution of Se-75 activity in Brain of female Sprague-Dawley Rat 15 min after iv administration of compound; conditions: in vivo, 0.25 h
Rattus norvegicus [10] = test: Tissue radioactivity ratio in adrenal to Kidney 120 min after Intravenous Injection in rats; conditions: in vivo, 2 h; in short: as §1
Rattus norvegicus [11] = test: Tissue radioactivity ratio in Heart to Blood 30 min after Intravenous Injection in rats; conditions: other tissue, 0.5 h; in short: as §1
Rattus norvegicus [12] = test: Distribution of Se-75 activity in Adrenal of female Sprague-Dawley Rat 60 min after iv administration of compound; conditions: in vivo, 1 h; in short: as §3
Rattus norvegicus [13] = test: Distribution of Se-75 activity in Adrenal of female Sprague-Dawley Rat 15 after iv administration of compound; conditions: in vivo; in short: as §3
Rattus norvegicus [14] = test: Distribution of Se-75 activity in blood of female Sprague-Dawley Rat 5 min after iv administration of compound; conditions: in vivo
In short: (§4)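 Female Sprague-Dawley rats (100-300 g) got 5-6 μCi of [75Se]selenonium salt in 0.2 mL saline via lateral tail vein. Groups of five were anesthetized with chloroform at set times and killed by cardioectomy. Tissues were rinsed, blotted and weighed, then gamma-counted. Values are % injected dose per gram, mean and SEM of five.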

Rattus norvegicus [15] = test: Distribution of Se-75 activity in blood of female Sprague-Dawley Rat 240 min after iv administration of compound; conditions: in vivo, 4 h; in short: as §4
Rattus norvegicus [16] = test: Distribution of Se-75 activity in Brain of female Sprague-Dawley Rat 60 min after iv administration of compound; conditions: in vivo, 1 h
Rattus norvegicus [17] = test: Distribution of Se-75 activity in Heart of female Sprague-Dawley Rat 60 min after iv administration of compound; conditions: in vivo, 1 h; in short: as §3
Rattus norvegicus [18] = test: Distribution of Se-75 activity in Heart of female Sprague-Dawley Rat 5 min after iv administration of compound; conditions: in vivo; in short: as §3
Rattus norvegicus [19] = test: Distribution of Se-75 activity in blood of female Sprague-Dawley Rat 30 min after iv administration of compound; conditions: in vivo, 0.5 h; in short: as §4
Rattus norvegicus [20] = test: Tissue radioactivity ratio in adrenal to Kidney 30 min after Intravenous Injection in rats; conditions: in vivo, 0.5 h; in short: as §1
Rattus norvegicus [21] = test: Distribution of Se-75 activity in Kidney of female Sprague-Dawley Rat 30 min after iv administration of compound; conditions: in vivo, 0.5 h; in short: as §3
Rattus norvegicus [22] = test: Tissue radioactivity ratio in Heart to Blood 5 min after Intravenous Injection in rats; conditions: other tissue; in short: as §1
Rattus norvegicus [23] = test: Distribution of Se-75 activity in Lung of female Sprague-Dawley Rat 30 min after iv administration of compound; conditions: in vivo, 0.5 h; in short: as §2
Rattus norvegicus [24] = test: Distribution of Se-75 activity in Heart of female Sprague-Dawley Rat 15 min after iv administration of compound; conditions: in vivo, 0.25 h; in short: as §3
Rattus norvegicus [25] = test: Distribution of Se-75 activity in Kidney of female Sprague-Dawley Rat 60 min after iv administration of compound; conditions: in vivo, 1 h; in short: as §3
Rattus norvegicus [26] = test: Tissue radioactivity ratio in adrenal to blood 15 min after Intravenous Injection in rats; conditions: other tissue, 0.25 h; in short: as §1
Rattus norvegicus [27] = test: Tissue radioactivity ratio in adrenal to Liver 240 min after Intravenous Injection in rats; conditions: in vivo, 4 h; in short: as §1
Rattus norvegicus [28] = test: Distribution of Se-75 activity in Heart of female Sprague-Dawley Rat 30 min after iv administration of compound; conditions: in vivo, 0.5 h; in short: as §3
Rattus norvegicus [29] = test: Distribution of Se-75 activity in Adrenal of female Sprague-Dawley Rat 5 min after iv administration of compound; conditions: in vivo; in short: as §3
Rattus norvegicus [30] = test: Distribution of Se-75 activity in Brain of female Sprague-Dawley Rat 5 min after iv administration of compound; conditions: in vivo
Rattus norvegicus [31] = test: Tissue radioactivity ratio in adrenal to Kidney 60 min after Intravenous Injection in rats; conditions: in vivo, 1 h; in short: as §1
Rattus norvegicus [32] = test: Distribution of Se-75 activity in Liver of female Sprague-Dawley Rat 120 min after iv administration of compound; conditions: in vivo, 2 h; in short: as §2
Rattus norvegicus [33] = test: Tissue radioactivity ratio in Heart to Blood 15 min after Intravenous Injection in rats; conditions: other tissue, 0.25 h; in short: as §1
Rattus norvegicus [34] = test: Tissue radioactivity ratio in adrenal to Liver 5 min after Intravenous Injection in rats; conditions: in vivo; in short: as §1
Rattus norvegicus [35] = test: Tissue radioactivity ratio in Heart to Blood 60 min after Intravenous Injection in rats; conditions: other tissue, 1 h; in short: as §1
Rattus norvegicus [36] = test: Distribution of Se-75 activity in Liver of female Sprague-Dawley Rat 240 min after iv administration of compound; conditions: in vivo, 4 h; in short: as §2
Rattus norvegicus [37] = test: Tissue radioactivity ratio in adrenal to Kidney 15 min after Intravenous Injection in rats; conditions: in vivo, 0.25 h; in short: as §1
Rattus norvegicus [38] = test: Tissue radioactivity ratio in adrenal to blood 240 min after Intravenous Injection in rats; conditions: other tissue, 4 h; in short: as §1
Rattus norvegicus [39] = test: Distribution of Se-75 activity in Kidney of female Sprague-Dawley Rat 5 min after iv administration of compound; conditions: in vivo; in short: as §3
Rattus norvegicus [40] = test: Tissue radioactivity ratio in adrenal to blood 60 min after Intravenous Injection in rats; conditions: other tissue, 1 h; in short: as §1
Rattus norvegicus [41] = test: Tissue radioactivity ratio in adrenal to blood 120 min after Intravenous Injection in rats; conditions: other tissue, 2 h; in short: as §1
Rattus norvegicus [42] = test: Tissue radioactivity ratio in adrenal to Liver 30 min after Intravenous Injection in rats; conditions: in vivo, 0.5 h; in short: as §1
Rattus norvegicus [43] = test: Distribution of Se-75 activity in Liver of female Sprague-Dawley Rat 15 min after iv administration of compound; conditions: in vivo, 0.25 h; in short: as §2

COc1ccc(CC[Se+](C)C)cc1OC.[I-]
Ratio (Rattus norvegicus [1]): 2 | Dose/g (Rattus norvegicus [2]): 0.38% | Ratio (Rattus norvegicus [3]): 2.53 | Dose/g (Rattus norvegicus [4]): 0.097% | Dose/g (Rattus norvegicus [5]): 2.48% | Dose/g (Rattus norvegicus [6]): 1.29% | Ratio (Rattus norvegicus [7]): 4 | Dose/g (Rattus norvegicus [8]): 0.94% | Dose/g (Rattus norvegicus [9]): 0.02% | Ratio (Rattus norvegicus [10]): 2.24 | Ratio (Rattus norvegicus [11]): 2.64 | Dose/g (Rattus norvegicus [12]): 0.71% | Dose/g (Rattus norvegicus [13]): 0.88% | Dose/g (Rattus norvegicus [14]): 0.34% | Dose/g (Rattus norvegicus [15]): 0.03% | Dose/g (Rattus norvegicus [16]): 0.01% | Dose/g (Rattus norvegicus [17]): 0.27% | Dose/g (Rattus norvegicus [18]): 2.38% | Dose/g (Rattus norvegicus [19]): 0.22% | Ratio (Rattus norvegicus [20]): 0.95 | Dose/g (Rattus norvegicus [21]): 0.99% | Ratio (Rattus norvegicus [22]): 7 | Dose/g (Rattus norvegicus [23]): 0.75% | Dose/g (Rattus norvegicus [24]): 1.16% | Dose/g (Rattus norvegicus [25]): 0.53% | Ratio (Rattus norvegicus [26]): 3.39 | Ratio (Rattus norvegicus [27]): 3.55 | Dose/g (Rattus norvegicus [28]): 0.58% | Dose/g (Rattus norvegicus [29]): 0.86% | Dose/g (Rattus norvegicus [30]): 0.03% | Ratio (Rattus norvegicus [31]): 1.34 | Dose/g (Rattus norvegicus [32]): 0.29% | Ratio (Rattus norvegicus [33]): 4.46 | Ratio (Rattus norvegicus [34]): 0.35 | Ratio (Rattus norvegicus [35]): 2.25 | Dose/g (Rattus norvegicus [36]): 0.18% | Ratio (Rattus norvegicus [37]): 0.68 | Ratio (Rattus norvegicus [38]): 21.33 | Dose/g (Rattus norvegicus [39]): 2.73% | Ratio (Rattus norvegicus [40]): 5.92 | Ratio (Rattus norvegicus [41]): 9.25 | Ratio (Rattus norvegicus [42]): 0.54 | Dose/g (Rattus norvegicus [43]): 1.93%

C[Se+](C)CCc1ccc(O)c(O)c1.[Cl-]
Ratio (Rattus norvegicus [1]): 3.2 | Dose/g (Rattus norvegicus [2]): 0.58% | Ratio (Rattus norvegicus [3]): 2.22 | Dose/g (Rattus norvegicus [4]): 1.14% | Dose/g (Rattus norvegicus [5]): 1.86% | Dose/g (Rattus norvegicus [6]): 1.07% | Ratio (Rattus norvegicus [7]): 3.28 | Dose/g (Rattus norvegicus [8]): 0.86% | Dose/g (Rattus norvegicus [9]): 0.01% | Ratio (Rattus norvegicus [10]): 2.52 | Ratio (Rattus norvegicus [11]): 3.86 | Dose/g (Rattus norvegicus [12]): 0.87% | Dose/g (Rattus norvegicus [13]): 0.87% | Dose/g (Rattus norvegicus [14]): 0.35% | Dose/g (Rattus norvegicus [15]): 0.05% | Dose/g (Rattus norvegicus [16]): 0.01% | Dose/g (Rattus norvegicus [17]): 0.46% | Dose/g (Rattus norvegicus [18]): 2.37% | Dose/g (Rattus norvegicus [19]): 0.28% | Ratio (Rattus norvegicus [20]): 0.81 | Dose/g (Rattus norvegicus [21]): 1.07% | Ratio (Rattus norvegicus [22]): 6.77 | Dose/g (Rattus norvegicus [23]): 0.83% | Dose/g (Rattus norvegicus [24]): 1.58% | Dose/g (Rattus norvegicus [25]): 0.59% | Ratio (Rattus norvegicus [26]): 2.9 | Ratio (Rattus norvegicus [27]): 2.56 | Dose/g (Rattus norvegicus [28]): 1.08% | Dose/g (Rattus norvegicus [29]): 0.78% | Dose/g (Rattus norvegicus [30]): 0.02% | Ratio (Rattus norvegicus [31]): 1.47 | Dose/g (Rattus norvegicus [32]): 0.32% | Ratio (Rattus norvegicus [33]): 5.27 | Ratio (Rattus norvegicus [34]): 0.42 | Ratio (Rattus norvegicus [35]): 2.55 | Dose/g (Rattus norvegicus [36]): 0.23% | Ratio (Rattus norvegicus [37]): 0.81 | Ratio (Rattus norvegicus [38]): 11.8 | Dose/g (Rattus norvegicus [39]): 2.65% | Ratio (Rattus norvegicus [40]): 4.83 | Ratio (Rattus norvegicus [41]): 9.12 | Ratio (Rattus norvegicus [42]): 0.31 | Dose/g (Rattus norvegicus [43]): 2%
